Active and inactive are the calls of the source. The rule behind the calls is not given here.
Legend:
[1] = system: HeLa; test: Induction of macropinocytosis-like cytosolic vacuolization in human HeLa cells at 20 uM after 24 hrs by transmission electron microscopic analysis; type: functional, cell-based
How it was run: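 HeLa exposed to 20 µM for 24 h, then fixed, dehydrated and resin-embedded. Ultrathin sections on copper grids stained with uranyl acetate and lead citrate, then examined by TEM.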

[2] = system: HeLa; test: Anticancer activity against human HeLa cells assessed as vacuole formation at 20 uM after 24 hrs by phase contrast microscopic analysis; type: functional, cell-based
[3] = system: MCF7; test: Anticancer activity against human MCF7 cells assessed as cell viability at 20 uM after 48 hrs by CCK8 assay relative to control; type: functional; details: MCF7, 48 h, read-out: Activity
How it was run: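 Cells (5000/well, pre-incubated overnight) exposed to 20 µM for 48 h. CCK-8 absorbance read at 450 nm. Viability given as percent of vehicle (DMSO) control, mean ± SD. Six parallel wells per condition, at least three independent repeats.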

[4] = system: HeLa; test: Anticancer activity against human HeLa cells assessed as cell viability at 20 uM after 24 to 72 hrs by CCK8 assay relative to control; type: functional; details: read-out: Activity
How it was run: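 HeLa cells seeded at 5000/well and pre-incubated overnight, then exposed to 20 µM. CCK-8 absorbance at 450 nm read at 24, 48 and 72 h, relative to DMSO-treated control. Six wells per condition, experiments repeated at least three times.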

Q: Which results are given for `C[C@H]1[C@H](C)CC[C@]2(C(=O)O)CC[C@]3(C)C(=CC[C@@H]4[C@@]5(C)Cc6cnn(-c7ccc(C#N)cc7)c6C(C)(C)[C@@H]5CC[C@]43C)[C@H]12`?
A: Activity [1]: Active; Activity [2]: Active; viability at 20 µM [3]: 25.2%; viability at 20 µM [4]: 74.2%
